Reference: ChEMBL document CHEMBL4732243, “Design, synthesis, and structure activity relationship analysis of new betulinic acid derivatives as potent HIV inhibitors” (Eur J Med Chem, 2021)
Each block holds one compound with its values, some of them ahead of it.

Key:
[1] = test system: MT4; experiment: Cytotoxicity against human MT4 cells assessed as reduction in cell viability incubated for 2 days by CytoTox-Glo cytotoxicity assay; type: cell-based; conditions: mt4, 48 h, time 2 day
In short: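 Mock-infected MT-4 cells cultured 2 days with a range of compound concentrations. Viability measured by CytoTox-Glo, following the kit protocol, as percent viable cells. CC50 is the concentration giving a 50% reduction in cell viability.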

[2] = test system: Human immunodeficiency virus 1; experiment: Antiviral activity against HIV-1 NL4-3 infected in human MT4 cells assessed as reduction in p24 gag protein incubated for 4 days by ELISA; type: functional, organism-based; conditions: Human immunodeficiency virus 1, NL4-3, MT4, 96 h
In short: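 MT-4 cells infected with HIV-1 NL4-3 at MOI 0.01, serial compound concentrations, in 96-well format. Supernatant p24 antigen measured by capture ELISA on day 4 post-infection. IC50 is the concentration that inhibits NL4-3 replication by 50%. Bevirimat run in parallel as the reference.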

SMILES: C=C(C)[C@@H]1CC[C@]2(C(=O)N3CCN(C(=O)/C=C/c4ccc(OCOC)c(OCOC)c4)CC3)CC[C@]3(C)[C@H](CC[C@@H]4[C@@]5(C)CC[C@H](OC(=O)CC(C)(C)C(=O)O)C(C)(C)[C@@H]5CC[C@]43C)[C@@H]12
CC50 [1]: > 2000 nM

SMILES: C=C(C)[C@@H]1CC[C@]2(C(=O)N3CCN(C(=O)/C=C/c4ccc(OC)c(OC)c4)CC3)CC[C@]3(C)[C@H](CC[C@@H]4[C@@]5(C)CC[C@H](OC(=O)CC(C)(C)C(=O)O)C(C)(C)[C@@H]5CC[C@]43C)[C@@H]12
CC50 [1]: > 2000 nM

SMILES: C=C(C)[C@@H]1CC[C@]2(C(=O)N3CCN(CCCCC(=O)N4CCN(C(=O)/C=C/c5ccc6c(c5)OCO6)CC4)CC3)CC[C@]3(C)[C@H](CC[C@@H]4[C@@]5(C)CC[C@H](OC(=O)CC(C)(C)C(=O)O)C(C)(C)[C@@H]5CC[C@]43C)[C@@H]12
CC50 [1]: > 2000 nM

IC50 ([2]; read-out: IC50): > 1000 nM
SMILES: C=C(C)[C@@H]1CC[C@]2(C(=O)N3CCN(C(=O)/C=C/c4ccc(OCCCCCCCC)c(OC)c4)CC3)CC[C@]3(C)[C@H](CC[C@@H]4[C@@]5(C)CC[C@H](OC(=O)CC(C)(C)C(=O)O)C(C)(C)[C@@H]5CC[C@]43C)[C@@H]12

IC50 ([2]; read-out: IC50): > 1000 nM
SMILES: C=C(C)[C@@H]1CC[C@]2(C(=O)N3CCN(C(=O)/C=C/c4ccc(O)c(OCCCCCCCC)c4)CC3)CC[C@]3(C)[C@H](CC[C@@H]4[C@@]5(C)CC[C@H](OC(=O)CC(C)(C)C(=O)O)C(C)(C)[C@@H]5CC[C@]43C)[C@@H]12

SMILES: C=C(C)[C@@H]1CC[C@]2(C(=O)N3CCN(C(=O)/C=C/c4cccc(C(F)(F)F)c4)CC3)CC[C@]3(C)[C@H](CC[C@@H]4[C@@]5(C)CC[C@H](OC(=O)CC(C)(C)C(=O)O)C(C)(C)[C@@H]5CC[C@]43C)[C@@H]12
CC50 [1]: > 2000 nM
IC50 ([2]; read-out: IC50): 560 nM
IC50 ([2]; read-out: pIC50 (converted)): 562 nM

SMILES: C=C(C)[C@@H]1CC[C@]2(C(=O)N3CCN(C(=O)/C=C/c4cc(OC)c(OC)c(OC)c4)CC3)CC[C@]3(C)[C@H](CC[C@@H]4[C@@]5(C)CC[C@H](OC(=O)CC(C)(C)C(=O)O)C(C)(C)[C@@H]5CC[C@]43C)[C@@H]12
CC50 [1]: > 2000 nM
IC50 ([2]; read-out: IC50): 41 nM
IC50 ([2]; read-out: pIC50 (converted)): 40.7 nM

SMILES: C=C(C)[C@@H]1CC[C@]2(C(=O)N3CCN(C(=O)/C=C/c4ccc(N(C)C)cc4)CC3)CC[C@]3(C)[C@H](CC[C@@H]4[C@@]5(C)CC[C@H](OC(=O)CC(C)(C)C(=O)O)C(C)(C)[C@@H]5CC[C@]43C)[C@@H]12
CC50 [1]: > 2000 nM
IC50 ([2]; read-out: IC50): 27 nM
IC50 ([2]; read-out: pIC50 (converted)): 26.9 nM

SMILES: C=C(C)[C@@H]1CC[C@]2(C(=O)CC(=O)CC(C)(C)C(=O)O)CC[C@]3(C)[C@H](CC[C@@H]4[C@@]5(C)CC[C@H](OC(=O)/C=C/c6ccc(OCOC)c(OCOC)c6)C(C)(C)[C@@H]5CC[C@]43C)[C@@H]12
IC50 ([2]; read-out: IC50): > 1000 nM

IC50 ([2]; read-out: IC50): > 1000 nM
SMILES: C=C(C)[C@@H]1CC[C@]2(C(=O)N3CCN(C(=O)/C=C/c4ccc(OCOC)c(OCCCCCCCC)c4)CC3)CC[C@]3(C)[C@H](CC[C@@H]4[C@@]5(C)CC[C@H](OC(=O)CC(C)(C)C(=O)O)C(C)(C)[C@@H]5CC[C@]43C)[C@@H]12

SMILES: C=C(C)[C@@H]1CC[C@]2(C(=O)O)CC[C@]3(C)[C@H](CC[C@@H]4[C@@]5(C)CC[C@H](OC(=O)/C=C/c6ccc7c(c6)OCO7)C(C)(C)[C@@H]5CC[C@]43C)[C@@H]12
IC50 ([2]; read-out: IC50): > 1000 nM

SMILES: C=C(C)[C@@H]1CC[C@]2(CN3CCN(C(=O)/C=C/c4ccc5c(c4)OCO5)CC3)CC[C@]3(C)[C@H](CC[C@@H]4[C@@]5(C)CC[C@H](OC(=O)CC(C)(C)C(=O)O)C(C)(C)[C@@H]5CC[C@]43C)[C@@H]12
IC50 ([2]; read-out: IC50): > 1000 nM

SMILES: C=C(C)[C@@H]1CC[C@]2(C(=O)N3CCN(C(=O)/C=C/c4ccccc4OC)CC3)CC[C@]3(C)[C@H](CC[C@@H]4[C@@]5(C)CC[C@H](OC(=O)CC(C)(C)C(=O)O)C(C)(C)[C@@H]5CC[C@]43C)[C@@H]12
CC50 [1]: > 2000 nM
IC50 ([2]; read-out: IC50): 170 nM
IC50 ([2]; read-out: pIC50 (converted)): 170 nM

SMILES: C=C(C)[C@@H]1CC[C@]2(C(=O)CC(=O)CC(C)(C)C(=O)O)CC[C@]3(C)[C@H](CC[C@@H]4[C@@]5(C)CC[C@H](OC(=O)/C=C/N6CCN(C(=O)OC(C)(C)C)CC6)C(C)(C)[C@@H]5CC[C@]43C)[C@@H]12
IC50 ([2]; read-out: IC50): > 1000 nM

SMILES: C=C(C)[C@@H]1CC[C@]2(C(=O)N3CCN(C(=O)/C=C/c4ccc(OCc5cccc([N+](=O)[O-])c5)c(OC)c4)CC3)CC[C@]3(C)[C@H](CC[C@@H]4[C@@]5(C)CC[C@H](OC(=O)CC(C)(C)C(=O)O)C(C)(C)[C@@H]5CC[C@]43C)[C@@H]12
CC50 [1]: > 2000 nM
IC50 ([2]; read-out: IC50): 750 nM
IC50 ([2]; read-out: pIC50 (converted)): 759 nM

SMILES: C=C(C)[C@@H]1CC[C@]2(C(=O)N3CCN(C(=O)/C=C/c4ccc(Cl)cc4)CC3)CC[C@]3(C)[C@H](CC[C@@H]4[C@@]5(C)CC[C@H](OC(=O)CC(C)(C)C(=O)O)C(C)(C)[C@@H]5CC[C@]43C)[C@@H]12
CC50 [1]: > 2000 nM
IC50 ([2]; read-out: IC50): 360 nM
IC50 ([2]; read-out: pIC50 (converted)): 363 nM

IC50 ([2]; read-out: IC50): > 1000 nM
SMILES: C=C(C)[C@@H]1CC[C@]2(C(=O)N3CCN(C(=O)/C=C/c4ccc(OCCCCCCCC)c(OCCCCCCCC)c4)CC3)CC[C@]3(C)[C@H](CC[C@@H]4[C@@]5(C)CC[C@H](OC(=O)CC(C)(C)C(=O)O)C(C)(C)[C@@H]5CC[C@]43C)[C@@H]12

SMILES: C=C(C)[C@@H]1CC[C@]2(C(=O)O)CC[C@]3(C)[C@H](CC[C@@H]4[C@@]5(C)CC[C@H](OC(=O)/C=C/c6ccc(OCOC)c(OCOC)c6)C(C)(C)[C@@H]5CC[C@]43C)[C@@H]12
IC50 ([2]; read-out: IC50): > 1000 nM

IC50 ([2]; read-out: IC50): > 1000 nM
SMILES: C=C(C)[C@@H]1CC[C@]2(C(=O)OCCCCCCCCN3CCN(C(=O)/C=C/c4ccc5c(c4)OCO5)CC3)CC[C@]3(C)[C@H](CC[C@@H]4[C@@]5(C)CC[C@H](OC(=O)CC(C)(C)C(=O)O)C(C)(C)[C@@H]5CC[C@]43C)[C@@H]12

SMILES: C=C(C)[C@@H]1CC[C@]2(C(=O)N3CCN(C(=O)/C=C/c4ccc(OC)cc4)CC3)CC[C@]3(C)[C@H](CC[C@@H]4[C@@]5(C)CC[C@H](OC(=O)CC(C)(C)C(=O)O)C(C)(C)[C@@H]5CC[C@]43C)[C@@H]12
CC50 [1]: > 2000 nM
IC50 ([2]; read-out: IC50): 76 nM
IC50 ([2]; read-out: pIC50 (converted)): 75.9 nM

SMILES: C=C(C)[C@@H]1CC[C@]2(C(=O)N3CCN(C(=O)/C=C/c4ccc([N+](=O)[O-])cc4)CC3)CC[C@]3(C)[C@H](CC[C@@H]4[C@@]5(C)CC[C@H](OC(=O)CC(C)(C)C(=O)O)C(C)(C)[C@@H]5CC[C@]43C)[C@@H]12
CC50 [1]: > 2000 nM
IC50 ([2]; read-out: IC50): 110 nM
IC50 ([2]; read-out: pIC50 (converted)): 110 nM

SMILES: C=C(C)[C@@H]1CC[C@]2(C(=O)N3CCN(C(=O)CC(C)(C)C(=O)O)CC3)CC[C@]3(C)[C@H](CC[C@@H]4[C@@]5(C)CC[C@H](OC(=O)/C=C/c6ccc7c(c6)OCO7)C(C)(C)[C@@H]5CC[C@]43C)[C@@H]12
IC50 ([2]; read-out: IC50): > 1000 nM

IC50 ([2]; read-out: IC50): > 1000 nM
SMILES: C=C(C)[C@@H]1CC[C@]2(C(=O)N3CCN(C(=O)/C=C/c4ccc(OCc5cccc(Cl)c5)c(OC)c4)CC3)CC[C@]3(C)[C@H](CC[C@@H]4[C@@]5(C)CC[C@H](OC(=O)CC(C)(C)C(=O)O)C(C)(C)[C@@H]5CC[C@]43C)[C@@H]12

SMILES: C=C(C)[C@@H]1CC[C@]2(C(=O)CC(C)=O)CC[C@]3(C)[C@H](CC[C@@H]4[C@@]5(C)CC[C@H](OC(=O)/C=C/N6CCN(C(=O)OC(C)(C)C)CC6)C(C)(C)[C@@H]5CC[C@]43C)[C@@H]12
IC50 ([2]; read-out: IC50): > 1000 nM

SMILES: C=C(C)[C@@H]1CC[C@]2(C(=O)N3CCN(C(=O)/C=C/c4ccc(OC)c(Cl)c4)CC3)CC[C@]3(C)[C@H](CC[C@@H]4[C@@]5(C)CC[C@H](OC(=O)CC(C)(C)C(=O)O)C(C)(C)[C@@H]5CC[C@]43C)[C@@H]12
CC50 [1]: > 2000 nM
IC50 ([2]; read-out: IC50): 130 nM
IC50 ([2]; read-out: pIC50 (converted)): 129 nM

SMILES: C=C(C)[C@@H]1CC[C@]2(C(=O)N3CCN(C(=O)CC(C)(C)C(=O)O)CC3)CC[C@]3(C)[C@H](CC[C@@H]4[C@@]5(C)CC[C@H](Oc6ccc7c(c6)OCO7)C(C)(C)[C@@H]5CC[C@]43C)[C@@H]12
IC50 ([2]; read-out: IC50): > 1000 nM

SMILES: C=C(C)[C@@H]1CC[C@]2(C(=O)N3CCN(C(=O)/C=C/c4cccc(OC)c4)CC3)CC[C@]3(C)[C@H](CC[C@@H]4[C@@]5(C)CC[C@H](OC(=O)CC(C)(C)C(=O)O)C(C)(C)[C@@H]5CC[C@]43C)[C@@H]12
CC50 [1]: > 2000 nM
IC50 ([2]; read-out: IC50): 150 nM
IC50 ([2]; read-out: pIC50 (converted)): 151 nM

SMILES: C=C(C)[C@@H]1CC[C@]2(C(=O)N3CCN(C(=O)CC(C)(C)C(=O)O)CC3)CC[C@]3(C)[C@H](CC[C@@H]4[C@@]5(C)CC[C@H](O)C(C)(C)[C@@H]5CC[C@]43C)[C@@H]12
IC50 ([2]; read-out: IC50): > 1000 nM

SMILES: C=C(C)[C@@H]1CC[C@]2(C(=O)N3CCN(C(=O)/C=C/c4cccc(OCc5cccc([N+](=O)[O-])c5)c4)CC3)CC[C@]3(C)[C@H](CC[C@@H]4[C@@]5(C)CC[C@H](OC(=O)CC(C)(C)C(=O)O)C(C)(C)[C@@H]5CC[C@]43C)[C@@H]12
CC50 [1]: > 2000 nM
IC50 ([2]; read-out: IC50): 580 nM
IC50 ([2]; read-out: pIC50 (converted)): 575 nM

SMILES: C=C(C)[C@@H]1CC[C@]2(C(=O)OCCCOC(=O)/C=C/c3ccc(N(C)C)cc3)CC[C@]3(C)[C@H](CC[C@@H]4[C@@]5(C)CC[C@H](OC(=O)CC(C)(C)C(=O)O)C(C)(C)[C@@H]5CC[C@]43C)[C@@H]12
IC50 ([2]; read-out: IC50): > 1000 nM

SMILES: C=C(C)[C@@H]1CC[C@]2(C(=O)N3CCN(C(=O)/C=C/c4ccc(OCOC)cc4)CC3)CC[C@]3(C)[C@H](CC[C@@H]4[C@@]5(C)CC[C@H](OC(=O)CC(C)(C)C(=O)O)C(C)(C)[C@@H]5CC[C@]43C)[C@@H]12
CC50 [1]: > 2000 nM
IC50 ([2]; read-out: IC50): 200 nM
IC50 ([2]; read-out: pIC50 (converted)): 200 nM

SMILES: C=C(C)[C@@H]1CC[C@]2(C(=O)O)CC[C@]3(C)[C@H](CC[C@@H]4[C@@]5(C)CC[C@H](OC(=O)CC(C)(C)C(=O)O)C(C)(C)[C@@H]5CC[C@]43C)[C@@H]12 [BEVIRIMAT]
CC50 [1]: > 2000 nM
